Measured values as given in ChEMBL document CHEMBL4130343, “Design, synthesis, and evaluation of benzofuran derivatives as novel anti-pancreatic carcinoma agents via interfering the hypoxia environment by targeting HIF-1α pathway” (Eur J Med Chem, 2017).
The source made the active and inactive calls. The rule behind the calls is not given here.

Experiments:
PANC-1 [1] = experiment: Antiproliferative activity against human PANC1 cells after 48 hrs by MTT assay; assay type: functional, cell-based; details: PANC-1, 48 h
Procedure, shortened: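 Cells were seeded at 5×10^5 cells/mL overnight and exposed to graded compound concentrations for 48 h. MTT (5 mg/mL stock) was added for 4 h at 37 °C, and formazan was dissolved in DMSO. Absorbance was read at 570 nm. IC₅₀ was fitted from the curves; values are mean ± SD, n = 3.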

[2] = Effective permeability of the compound at pH 7.4 by PAMPA; assay type: ADME; details: read-out: Peff
Procedure, shortened: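 Effective permeability was measured by double-sink PAMPA on a pION PAMPA Explorer.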

[3] = Half life in rat at 10 mg/kg, po after 0.083 to 24 hrs by LC-MS/MS method; assay type: ADME, organism-based; details: in vivo
[4] = Oral bioavailability in rat at 10 mg/kg after 0.083 to 24 hrs by LC-MS/MS method; assay type: ADME, organism-based; details: in vivo
[5] = Cmax in rat at 10 mg/kg, iv after 0.083 to 24 hrs by LC-MS/MS method; assay type: ADME, organism-based; set-up: dose 10 mg/kg, route intravenous; details: in vivo
[6] = AUC (0 to t) in rat at 10 mg/kg, iv after 0.083 to 24 hrs by LC-MS/MS method; assay type: ADME, organism-based; set-up: time upper 24 hr, time lower 0.083 hr, dose 10 mg/kg, route intravenous; details: in vivo
[7] = Cmax in rat at 10 mg/kg, ip after 0.083 to 24 hrs by LC-MS/MS method; assay type: ADME, organism-based; set-up: dose 10 mg/kg, route intraperitoneal; details: in vivo
[8] = Half life in rat at 10 mg/kg, ip after 0.083 to 24 hrs by LC-MS/MS method; assay type: ADME, organism-based; details: in vivo
[9] = AUC (0 to t) in rat at 10 mg/kg, ip after 0.083 to 24 hrs by LC-MS/MS method; assay type: ADME, organism-based; set-up: dose 10 mg/kg, time 0.083-24 hr, route intraperitoneal; details: in vivo
[10] = Bioavailability in rat at 10 mg/kg, ip after 0.083 to 24 hrs by LC-MS/MS method; assay type: ADME, organism-based; details: in vivo
[11] = Plasma concentration in rat at 10 mg/kg, ip after 36 hrs by LC-MS/MS method; assay type: ADME, organism-based
Procedure, shortened: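 Rats, n = 6 per group, each given a single 10 mg/kg dose. Blood was collected into heparinized tubes and centrifuged at 4 °C and 8000 rpm for 5 min. Plasma was analysed by LC–MS/MS.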

PANC-1 [12] = experiment: Induction of apoptosis in human PANC1 cells assessed as early apoptotic cells at 0.1 uM after 24 hrs by annexin V/propidium iodide staining-based flow cytometric method (reference value: 7.25%); assay type: functional
PANC-1 [13] = experiment: Induction of apoptosis in human PANC1 cells assessed as late apoptotic cells at 0.1 uM after 24 hrs by annexin V/propidium iodide staining-based flow cytometric method (reference value: 2.65%); assay type: functional
PANC-1 [14] = experiment: Induction of apoptosis in human PANC1 cells assessed as dead cells at 0.1 uM after 24 hrs by annexin V/propidium iodide staining-based flow cytometric method (reference value: 0.60%); assay type: functional
PANC-1 [15] = experiment: Induction of apoptosis in human PANC1 cells assessed as late apoptotic cells at 1 uM after 24 hrs by annexin V/propidium iodide staining-based flow cytometric method (reference value: 2.65%); assay type: functional
PANC-1 [16] = experiment: Induction of apoptosis in human PANC1 cells assessed as dead cells at 1 uM after 24 hrs by annexin V/propidium iodide staining-based flow cytometric method (reference value: 0.60%); assay type: functional
PANC-1 [17] = experiment: Induction of apoptosis in human PANC1 cells assessed as early apoptotic cells at 2 uM after 24 hrs by annexin V/propidium iodide staining-based flow cytometric method (reference value: 7.25%); assay type: functional
PANC-1 [18] = experiment: Induction of apoptosis in human PANC1 cells assessed as late apoptotic cells at 2 uM after 24 hrs by annexin V/propidium iodide staining-based flow cytometric method (reference value: 2.65%); assay type: functional
PANC-1 [19] = experiment: Induction of apoptosis in human PANC1 cells assessed as viable cells at 2 uM after 24 hrs by annexin V/propidium iodide staining-based flow cytometric method (reference value: 89.5%); assay type: functional; details: PANC-1, 24 h, read-out: Activity
PANC-1 [20] = experiment: Induction of apoptosis in human PANC1 assessed as increase in cleaved caspase-3 levels at 0.1 to 1 uM after 24 hrs by Western blot method; assay type: functional, cell-based
Procedure, shortened: (§1)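 PANC-1 cells were treated with graded compound concentrations for 24 h, then lysed. Proteins were separated by SDS-PAGE and blotted to PVDF. Blots were probed for PARP, cleaved PARP, caspase-3, cleaved caspase-3, caspase-9 and cleaved caspase-9, with GAPDH as loading control, and read by infrared imaging. Bands were quantified by densitometry as ratios normalized to GAPDH.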

PANC-1 [21] = experiment: Induction of apoptosis in human PANC1 assessed as increase in cleaved caspase-9 levels at 0.1 to 1 uM after 24 hrs by Western blot method; assay type: functional, cell-based; procedure, shortened: as §1
PANC-1 [22] = experiment: Induction of apoptosis in human PANC1 assessed as decrease in PARP levels at 0.1 to 1 uM after 24 hrs by Western blot method; assay type: functional, cell-based; procedure, shortened: as §1
PANC-1 [23] = experiment: Antitumor activity against human PANC1 cells xenografted in nude mouse assessed as inhibition of tumor weight at 15 mg/kg, ip administered every 2 days for 21 days relative to vehicle-treated control; assay type: functional; details: PANC-1, ip
Procedure, shortened: (§2)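 Female nude mice received 1×10^7 PANC-1 cells subcutaneously in the right flank. After 4 weeks, mice bearing tumors averaging 100 mm³ were randomized into five groups. Dosing was 15, 30 or 60 mg/kg i.p. every two days for 21 days. Tumor volume = width² × length/2; tumors were weighed at sacrifice, and body weight was monitored.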

PANC-1 [24] = experiment: Antitumor activity against human PANC1 cells xenografted in nude mouse assessed as decrease in tumor volume at 15 to 60 mg/kg, ip administered every 2 days for 21 days; assay type: functional, organism-based; procedure, shortened: as §2
[25] = molecular target: Hypoxia-inducible factor 1-alpha (Homo sapiens) (UniProt Q16665); experiment: Inhibition of HIF-1alpha (unknown origin) expressed in HEK293 cells under hypoxia condition after 24 hrs by luciferase reporter gene assay; assay type: cell-based
Procedure, shortened: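 HEK293 cells were co-transfected with HRE-luciferase and pRL-SV40 plasmids for 6 h. Cells were then treated with compound under hypoxia (1% O₂, 94% N₂, 5% CO₂, 37 °C) for 24 h. Activity was read by dual-luciferase assay on a luminometer.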

[26] = molecular target: Hypoxia-inducible factor 1-alpha (Homo sapiens) (UniProt Q16665); experiment: Inhibition of HIF-1alpha in human PANC1 cells assessed as downregulation of VEGF mRNA levels under hypoxia condition after 24 hrs by qRT-PCR method; assay type: cell-based
Procedure, shortened: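 PANC-1 cells were exposed to hypoxia (1% O₂, 94% N₂, 5% CO₂, 37 °C) for 24 h with compound treatment. VEGF mRNA was measured by real-time qRT-PCR.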

Mus musculus [27] = experiment: Downregulation of VEGF expression in human PANC1 cells xenografted in nude mouse at 15 to 60 mg/kg, ip administered every 2 days for 21 days by immunohistochemical method; assay type: functional, organism-based
Procedure, shortened: (§3)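 Tumors came from the PANC-1 nude-mouse xenografts dosed at 15, 30 or 60 mg/kg i.p. every two days for 21 days. Tumor sections were stained immunohistochemically with antibodies against CD31, HIF-1α and VEGF.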

Mus musculus [28] = experiment: Effect on HIF-1alpha expression in human PANC1 cells xenografted in nude mouse at 15 to 60 mg/kg, ip administered every 2 days for 21 days by immunohistochemical method; assay type: functional, organism-based; procedure, shortened: as §3
HUVEC = experiment: Antiangiogenic activity in HUVEC assessed as inhibition of tube formation under hypoxia condition at 0.625 to 2.5 uM after 6 hrs by inverted microscopic method; details: Homo sapiens

Hypoxia-inducible factor 1-alpha (Homo sapiens), sequence (Q16665 whole entry, looked up): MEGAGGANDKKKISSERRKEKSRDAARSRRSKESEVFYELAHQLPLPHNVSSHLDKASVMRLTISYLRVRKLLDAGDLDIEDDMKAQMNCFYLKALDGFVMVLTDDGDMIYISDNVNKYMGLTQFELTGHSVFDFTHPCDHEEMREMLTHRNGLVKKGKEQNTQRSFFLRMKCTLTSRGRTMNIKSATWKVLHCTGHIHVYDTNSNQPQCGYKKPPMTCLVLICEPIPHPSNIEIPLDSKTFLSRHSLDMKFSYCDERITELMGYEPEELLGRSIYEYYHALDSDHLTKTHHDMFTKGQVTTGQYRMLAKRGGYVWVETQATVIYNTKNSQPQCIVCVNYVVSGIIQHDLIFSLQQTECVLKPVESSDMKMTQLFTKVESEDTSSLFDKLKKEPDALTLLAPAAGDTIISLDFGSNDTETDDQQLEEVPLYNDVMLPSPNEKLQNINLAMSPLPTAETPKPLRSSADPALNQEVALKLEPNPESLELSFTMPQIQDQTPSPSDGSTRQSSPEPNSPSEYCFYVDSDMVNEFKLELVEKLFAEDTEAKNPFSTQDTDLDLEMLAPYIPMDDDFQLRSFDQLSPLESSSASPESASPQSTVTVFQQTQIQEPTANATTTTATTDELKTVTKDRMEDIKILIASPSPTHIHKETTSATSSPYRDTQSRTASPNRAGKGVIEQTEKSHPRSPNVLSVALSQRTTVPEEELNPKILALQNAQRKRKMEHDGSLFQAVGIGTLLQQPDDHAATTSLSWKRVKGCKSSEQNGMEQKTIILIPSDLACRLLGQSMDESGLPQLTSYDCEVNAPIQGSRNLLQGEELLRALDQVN

Cc1c(C(=O)NC2CCN(C)CC2)oc2ccc(N(Cc3ccc(Br)cc3)S(=O)(=O)c3ccc(Br)cc3)cc12
IC50 (PANC-1 [1]): 1070 nM
Papp [2]: 6.54 ×10⁻⁶ cm/s
half-life [3]: 6.63 h
bioavailability [4]: 15%
Cmax [5]: 3100 ng/mL
AUC(0-t) [6]: 7220 ng·h/mL
Cmax [7]: 549 ng/mL
half-life [8]: 7.09 h
AUC(0-t) [9]: 6220 ng·h/mL
bioavailability [10]: 86.1%
concentration at 36 h [11]: > 10 ng/mL
Activity (PANC-1 [12]): 4.45%
Activity (PANC-1 [13]): 9.3%
Activity (PANC-1 [14]): 0.8%
Activity (PANC-1 [15]): 45.6%
Activity (PANC-1 [16]): 0.2%
Activity (PANC-1 [17]): 3.7%
Activity (PANC-1 [18]): 51.15%
viability at 2 µM (PANC-1 [19]): 44.7%
Activity (PANC-1 [20]): Active
Activity (PANC-1 [21]): Active
Activity (PANC-1 [22]): Active
inhibition in vivo at 15 mg/kg (PANC-1 [23]): 39%
Activity (PANC-1 [24]): Active
inhibition [25]: Dose-dependent effect
inhibition [26]: Dose-dependent effect
Activity (Mus musculus [27]): Active
Activity (Mus musculus [28]): inactive
inhibition (HUVEC): Active
